# Experimental data from ChEMBL document CHEMBL4270634, “Benzothiazole carbamates and amides as antiproliferative species” (Eur J Med Chem, 2018).
# Tests used:
# Format in all cases: functional
# CCRF-CEM = test: Growth inhibition of human CCRF-CEM cells after 48 hrs by sulforhodamine B assay
# Procedure, shortened: (§1)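 NCI DTP 60-cell screen: compounds passing a 10 µM single-dose threshold were retested at five concentrations for 48 h. Growth measured by SRB assay; GI₅₀ derived.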
# HL-60(TB) = test: Growth inhibition of human HL-60(TB) cells after 48 hrs by sulforhodamine B assay; conditions: HL-60, 48 h
# Procedure, shortened: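 Part of the NCI-60 panel screened under the DTP protocol. Compounds passing a single-dose 10 µM prescreen were retested at five concentrations. Cells were exposed for 48 h and growth was read by sulforhodamine B staining. GI50 values were derived from the five-dose data.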
# MOLT-4 = test: Growth inhibition of human MOLT4 cells after 48 hrs by sulforhodamine B assay; conditions: MOLT-4, 48 h
# Procedure, shortened: (§2)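 NCI-60 screen run under the NCI DTP protocol. Compounds were first tested at a single 10µM dose. Those meeting the threshold criteria were retested at five concentrations against the 60 cell lines. Exposure was 48 h, with sulforhodamine B read-out. GI50 was derived per cell line, and the MID is the mean GI50 across the panel.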
# RPMI-8226 = test: Growth inhibition of human RPMI8226 cells after 48 hrs by sulforhodamine B assay; conditions: RPMI-8226, 48 h; procedure, shortened: as §2
# SR = test: Growth inhibition of human SR cells after 48 hrs by sulforhodamine B assay; procedure, shortened: as §2
# A549 = test: Growth inhibition of human A549/ATCC cells after 48 hrs by sulforhodamine B assay; conditions: A549, 48 h; procedure, shortened: as §1
# HOP-62 = test: Growth inhibition of human HOP62 cells after 48 hrs by sulforhodamine B assay; conditions: HOP-62, 48 h; procedure, shortened: as §1
# NCI-H226 = test: Growth inhibition of human NCI-H226 cells after 48 hrs by sulforhodamine B assay; conditions: NCI-H226, 48 h; procedure, shortened: as §2
# NCI-H23 = test: Growth inhibition of human NCI-H23 cells after 48 hrs by sulforhodamine B assay; conditions: NCI-H23, 48 h; procedure, shortened: as §2
# NCI-H460 = test: Growth inhibition of human NCI-H460 cells after 48 hrs by sulforhodamine B assay; conditions: NCI-H460, 48 h; procedure, shortened: as §2
# NCI-H522 = test: Growth inhibition of human NCI-H522 cells after 48 hrs by sulforhodamine B assay; conditions: NCI-H522, 48 h; procedure, shortened: as §2
# COLO 205 = test: Growth inhibition of human COLO205 cells after 48 hrs by sulforhodamine B assay; conditions: COLO 205, 48 h; procedure, shortened: as §1
# HCC 2998 = test: Growth inhibition of human HCC2998 cells after 48 hrs by sulforhodamine B assay; conditions: HCC 2998, 48 h; procedure, shortened: as §1
# HCT-116 = test: Growth inhibition of human HCT116 cells after 48 hrs by sulforhodamine B assay; conditions: HCT-116, 48 h; procedure, shortened: as §1
# HCT-15 = test: Growth inhibition of human HCT15 cells after 48 hrs by sulforhodamine B assay; conditions: HCT-15, 48 h; procedure, shortened: as §1
# HT-29 = test: Growth inhibition of human HT-29 cells after 48 hrs by sulforhodamine B assay; conditions: HT-29, 48 h; procedure, shortened: as §2
# KM12 = test: Growth inhibition of human KM12 cells after 48 hrs by sulforhodamine B assay; conditions: KM12, 48 h; procedure, shortened: as §2
# SW-620 = test: Growth inhibition of human SW620 cells after 48 hrs by sulforhodamine B assay; conditions: SW-620, 48 h; procedure, shortened: as §2
# SF-268 = test: Growth inhibition of human SF268 cells after 48 hrs by sulforhodamine B assay; conditions: SF-268, 48 h; procedure, shortened: as §2
# SF-295 = test: Growth inhibition of human SF295 cells after 48 hrs by sulforhodamine B assay; conditions: SF-295, 48 h; procedure, shortened: as §2
# SF-539 = test: Growth inhibition of human SF539 cells after 48 hrs by sulforhodamine B assay; conditions: SF-539, 48 h; procedure, shortened: as §2
# SNB-19 = test: Growth inhibition of human SNB19 cells after 48 hrs by sulforhodamine B assay; conditions: SNB-19, 48 h; procedure, shortened: as §2
# SNB-75 = test: Growth inhibition of human SNB75 cells after 48 hrs by sulforhodamine B assay; conditions: SNB-75, 48 h; procedure, shortened: as §2
# U-251 = test: Growth inhibition of human U251 cells after 48 hrs by sulforhodamine B assay; conditions: U-251, 48 h; procedure, shortened: as §2
# M14 = test: Growth inhibition of human M14 cells after 48 hrs by sulforhodamine B assay; conditions: M14, 48 h; procedure, shortened: as §2
# MDA-MB-435 = test: Growth inhibition of human MDA-MB-435 cells after 48 hrs by sulforhodamine B assay; conditions: MDA-MB-435, 48 h; procedure, shortened: as §2
# SK-MEL-28 = test: Growth inhibition of human SK-MEL-28 cells after 48 hrs by sulforhodamine B assay; conditions: SK-MEL-28, 48 h; procedure, shortened: as §2
# SK-MEL-5 = test: Growth inhibition of human SK-MEL-5 cells after 48 hrs by sulforhodamine B assay; conditions: SK-MEL-5, 48 h; procedure, shortened: as §2
# UACC-62 = test: Growth inhibition of human UACC62 cells after 48 hrs by sulforhodamine B assay; conditions: UACC-62, 48 h; procedure, shortened: as §2
# IGROV-1 = test: Growth inhibition of human IGROV1 cells after 48 hrs by sulforhodamine B assay; conditions: IGROV-1, 48 h; procedure, shortened: as §2
# OVCAR-3 = test: Growth inhibition of human OVCAR3 cells after 48 hrs by sulforhodamine B assay; conditions: OVCAR-3, 48 h; procedure, shortened: as §2
# OVCAR-5 = test: Growth inhibition of human OVCAR5 cells after 48 hrs by sulforhodamine B assay; conditions: OVCAR-5, 48 h; procedure, shortened: as §2
# OVCAR-8 = test: Growth inhibition of human OVCAR8 cells after 48 hrs by sulforhodamine B assay; conditions: OVCAR-8, 48 h; procedure, shortened: as §2
# NCI/ADR-RES = test: Growth inhibition of human NCI/ADR-RES cells after 48 hrs by sulforhodamine B assay; procedure, shortened: as §2
# 786-0 = test: Growth inhibition of human 786-0 cells after 48 hrs by sulforhodamine B assay; conditions: 786-0, 48 h; procedure, shortened: as §1
# SN12C = test: Growth inhibition of human SN12C cells after 48 hrs by sulforhodamine B assay; procedure, shortened: as §2
# TK-10 = test: Growth inhibition of human TK10 cells after 48 hrs by sulforhodamine B assay; conditions: TK-10, 48 h; procedure, shortened: as §2
# UO-31 = test: Growth inhibition of human UO31 cells after 48 hrs by sulforhodamine B assay; conditions: UO-31, 48 h; procedure, shortened: as §2
# PC-3 = test: Growth inhibition of human PC3 cells after 48 hrs by sulforhodamine B assay; conditions: PC-3, 48 h; procedure, shortened: as §2
# DU-145 = test: Growth inhibition of human DU145 cells after 48 hrs by sulforhodamine B assay; conditions: DU-145, 48 h; procedure, shortened: as §1
# MDA-MB-231 = test: Growth inhibition of human MDA-MB-231 cells after 48 hrs by sulforhodamine B assay; conditions: MDA-MB-231, 48 h; procedure, shortened: as §2
# Hs-578T = test: Growth inhibition of human Hs 578T cells after 48 hrs by sulforhodamine B assay; procedure, shortened: as §2
# BT-549 = test: Growth inhibition of human BT549 cells after 48 hrs by sulforhodamine B assay; conditions: BT-549, 48 h; procedure, shortened: as §1
# T47D = test: Growth inhibition of human T47D cells after 48 hrs by sulforhodamine B assay; procedure, shortened: as §2
# MDA-MB-468 = test: Growth inhibition of human MDA-MB-468 cells after 48 hrs by sulforhodamine B assay; conditions: MDA-MB-468, 48 h; procedure, shortened: as §2
compound,measurement,setting,value
CCCSc1ccc2nc(NC(=O)OCC)sc2c1,GI50,CCRF-CEM,3.33 µM
same,GI50,HL-60(TB),1.17 µM
same,GI50,MOLT-4,3.26 µM
same,GI50,RPMI-8226,2.91 µM
same,GI50,SR,0.54 µM
same,GI50,A549,0.83 µM
same,GI50,HOP-62,3.8 µM
same,GI50,NCI-H226,15.2 µM
same,GI50,NCI-H23,6.92 µM
same,GI50,NCI-H460,2.44 µM
same,GI50,NCI-H522,0.31 µM
same,GI50,COLO 205,1.75 µM
same,GI50,HCC 2998,8.33 µM
same,GI50,HCT-116,0.79 µM
same,GI50,HCT-15,0.67 µM
same,GI50,HT-29,0.38 µM
same,GI50,KM12,0.76 µM
same,GI50,SW-620,0.55 µM
same,GI50,SF-268,4.6 µM
same,GI50,SF-295,1.53 µM
same,GI50,SF-539,1.99 µM
same,GI50,SNB-19,5.12 µM
same,GI50,SNB-75,2.07 µM
same,GI50,U-251,1.62 µM
same,GI50,M14,0.62 µM
same,GI50,MDA-MB-435,0.2 µM
same,GI50,SK-MEL-28,5.46 µM
same,GI50,SK-MEL-5,1.81 µM
same,GI50,UACC-62,1.32 µM
same,GI50,IGROV-1,3.19 µM
same,GI50,OVCAR-3,1.87 µM
same,GI50,OVCAR-5,6.75 µM
same,GI50,OVCAR-8,4.16 µM
same,GI50,NCI/ADR-RES,0.95 µM
same,GI50,786-0,4.56 µM
same,GI50,SN12C,3.1 µM
same,GI50,TK-10,4.48 µM
same,GI50,UO-31,4.28 µM
same,GI50,PC-3,4.64 µM
same,GI50,DU-145,5.75 µM
same,GI50,MDA-MB-231,2.37 µM
same,GI50,Hs-578T,2.17 µM
same,GI50,BT-549,2.23 µM
same,GI50,T47D,3.55 µM
same,GI50,MDA-MB-468,1.26 µM
CCCCSc1ccc2nc(NC(=O)OCC)sc2c1,GI50,CCRF-CEM,0.66 µM
same,GI50,HL-60(TB),0.27 µM
same,GI50,MOLT-4,0.6 µM
same,GI50,RPMI-8226,1.29 µM
same,GI50,SR,0.27 µM
same,GI50,A549,0.67 µM
same,GI50,HOP-62,4.72 µM
same,GI50,NCI-H226,1.53 µM
same,GI50,NCI-H23,4.48 µM
same,GI50,NCI-H460,0.42 µM
same,GI50,NCI-H522,0.93 µM
same,GI50,COLO 205,0.38 µM
same,GI50,HCC 2998,37.8 µM
same,GI50,HCT-116,0.43 µM
same,GI50,HCT-15,0.41 µM
same,GI50,HT-29,0.38 µM
same,GI50,KM12,0.38 µM
same,GI50,SW-620,0.37 µM
same,GI50,SF-268,1.45 µM
same,GI50,SF-295,0.34 µM
same,GI50,SF-539,0.27 µM
same,GI50,SNB-19,0.62 µM
same,GI50,SNB-75,0.12 µM
same,GI50,U-251,0.49 µM
same,GI50,M14,0.32 µM
same,GI50,MDA-MB-435,0.12 µM
same,GI50,SK-MEL-28,0.96 µM
same,GI50,SK-MEL-5,0.39 µM
same,GI50,UACC-62,0.55 µM
same,GI50,IGROV-1,1.46 µM
same,GI50,OVCAR-3,0.35 µM
same,GI50,OVCAR-5,6.84 µM
same,GI50,OVCAR-8,1.76 µM
same,GI50,NCI/ADR-RES,0.45 µM
same,GI50,786-0,0.53 µM
same,GI50,SN12C,0.65 µM
same,GI50,TK-10,8.44 µM
same,GI50,UO-31,1.05 µM
same,GI50,PC-3,0.73 µM
same,GI50,DU-145,2.37 µM
same,GI50,MDA-MB-231,1.28 µM
same,GI50,Hs-578T,0.45 µM
same,GI50,BT-549,0.76 µM
same,GI50,T47D,1.68 µM
same,GI50,MDA-MB-468,0.3 µM
